The values below come from ChEMBL document CHEMBL1138207, “Engineering of a VPAC2 receptor peptide agonist to impart dipeptidyl peptidase IV stability and enhance in vivo glucose disposal” (J Med Chem, 2006).

For experiment [1], the target named is T1, Pituitary adenylate cyclase-activating polypeptide type I receptor (Homo sapiens, UniProt P41586). As to the kind of experiment: Activity at human PAC1 receptor in CHO cells by measuring cAMP accumulation. The format is cell-based. In outline:
(§1)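 CHO cells transfected with human PAC1, VPAC1 or VPAC2 receptor were incubated with peptide for 15 min at 37 °C. Buffer: HEPES pH 7.4 saline with 1% BSA, bacitracin and 100 µM IBMX as phosphodiesterase inhibitor. cAMP was measured by competitive 125I-cAMP scintillation proximity assay. Curves were fit to a single-site model.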
(Cyclic AMP is a second messenger, typically raised through Gs and lowered through Gi signalling.)

Experiment [2] addresses T2, Vasoactive intestinal polypeptide receptor 1 (Homo sapiens, UniProt P32241).
T2 sequence (P32241 whole entry): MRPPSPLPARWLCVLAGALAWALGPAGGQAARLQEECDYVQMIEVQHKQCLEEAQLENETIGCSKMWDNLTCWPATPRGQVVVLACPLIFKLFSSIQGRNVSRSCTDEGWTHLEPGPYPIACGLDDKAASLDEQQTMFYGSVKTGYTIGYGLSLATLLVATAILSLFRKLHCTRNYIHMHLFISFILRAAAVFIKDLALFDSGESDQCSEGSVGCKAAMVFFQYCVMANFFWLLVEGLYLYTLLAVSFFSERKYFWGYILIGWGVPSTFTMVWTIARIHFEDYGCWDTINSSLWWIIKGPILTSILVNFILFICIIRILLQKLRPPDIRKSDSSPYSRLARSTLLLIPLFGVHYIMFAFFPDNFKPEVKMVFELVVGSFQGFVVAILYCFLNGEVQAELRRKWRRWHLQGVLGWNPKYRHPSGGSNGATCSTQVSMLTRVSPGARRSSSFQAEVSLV
As to the kind of experiment: Activity at human VPAC1 receptor in CHO cells by measuring cAMP accumulation. The class given is functional, cell-based. Put shortly: as §1

The target in experiment [3] is T1, Pituitary adenylate cyclase-activating polypeptide type I receptor. In words: Displacement of [125I]PACAP27 from human PAC1 receptor expressed in CHO cells. The format is cell-based. In outline:
(§2)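 Membranes (10 µg) from CHO cells transfected with human PAC1, VPAC1 or VPAC2 receptor were incubated with 0.1 nM 125I-PACAP27 and competing peptide for 20 min at 37 °C. Buffer: 20 mM HEPES pH 7.4, 0.5% BSA, CaCl2, bacitracin. Reactions were stopped on ice. Bound ligand was collected by filtration on PEI-treated filters and counted by scintillation. Data were fit to a single-site model.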
On the technique in general: In a radioligand displacement assay an active substance lowers the binding of a labelled ligand.

In experiment [4] the target is T2, Vasoactive intestinal polypeptide receptor 1. In words: Displacement of [125I]PACAP27 from human VPAC1 receptor expressed in CHO cells. The format is cell-based. Put shortly:
as §2

T1 sequence (P41586 whole entry): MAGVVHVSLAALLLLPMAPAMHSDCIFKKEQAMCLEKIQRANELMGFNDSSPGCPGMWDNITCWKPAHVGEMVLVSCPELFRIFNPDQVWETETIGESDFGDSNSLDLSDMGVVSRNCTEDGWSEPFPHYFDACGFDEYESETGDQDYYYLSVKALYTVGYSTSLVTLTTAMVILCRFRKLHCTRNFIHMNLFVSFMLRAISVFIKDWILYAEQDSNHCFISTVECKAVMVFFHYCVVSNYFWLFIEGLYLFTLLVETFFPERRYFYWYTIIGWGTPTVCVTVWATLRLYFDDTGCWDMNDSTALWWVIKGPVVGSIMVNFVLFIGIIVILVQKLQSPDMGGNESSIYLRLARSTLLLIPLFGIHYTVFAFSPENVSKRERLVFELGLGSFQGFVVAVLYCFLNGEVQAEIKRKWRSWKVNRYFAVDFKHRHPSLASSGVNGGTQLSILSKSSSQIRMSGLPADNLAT

As usually defined, the EC50 is the concentration at which the effect is half-maximal. A high value points to a less potent agent. As usually defined, the IC50 is the concentration that gives 50% inhibition. Lower therefore signals higher potency. As for `CC[C@H](C)[C@H](NC(=O)CNC(=O)[C@H](CC(=O)O)NC(=O)[C@H](CO)NC(=O)[C@@H](N)Cc1cnc[nH]1)C(=O)N[C@@H](Cc1ccccc1)C(=O)N[C@H](C(=O)N[C@@H](CC(=O)O)C(=O)N[C@@H](CO)C(=O)N[C@@H](Cc1ccc(O)cc1)C(=O)N[C@@H](CO)C(=O)N[C@@H](CCCN=C(N)N)C(=O)N[C@@H](Cc1ccc(O)cc1)C(=O)N[C@@H](CCCN=C(N)N)C(=O)N[C@@H](CCCCN)C(=O)N[C@@H](CCC(N)=O)C(=O)N[C@@H](CCSC)C(=O)N[C@@H](C)C(=O)N[C@H](C(=O)N[C@@H](CCCCN)C(=O)N[C@@H](CCCCN)C(=O)N[C@@H](Cc1ccc(O)cc1)C(=O)N[C@@H](CC(C)C)C(=O)N[C@@H](C)C(=O)N[C@@H](C)C(=O)N[C@H](C(=O)N[C@@H](CC(C)C)C(=O)O)C(C)C)C(C)C)[C@@H](C)O`, the half-maximal effective concentration (EC50) in experiment [1] turned out to be 0.13 nM; in experiment [2], 0.6 nM. In addition, the half-maximal inhibitory concentration (IC50) in experiment [3] was found to be 3 nM; in experiment [4] it was 12 nM.
